High-throughput results (PubChem)
In the library only some 2.4% were active in any assay of this set; here they are far more common.
Ecoli rRNA inh: selective bacterial rRNA inhibition in E. coli; E. coli WT GFP vs humanized-ribosome RFP mutants, fluorescence, 24 h; stronger effect = lower value; DMSO median 0, no signal -100; GFP signal change (wild-type ribosome), % (concentration not given with the values); hit rate 1.6% among 350,000; AID 720706;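 active = significant combined selectivity score with lowered wild-type GFP, culture density cut under 30%, mutant RFP and density less affected; inactive = any of these conditions unmet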
ARNT-TACC3 inh: disruptors of human ARNT/TACC3 interaction | AlphaScreen His-ARNT PAS-B/GST-TACC3 binding, luminescence; TACC3 fragment carries E629A point mutation | Q9Y6A5 | hit rate 0.66% among 390,000 | inhibition, % at 9.99 µM;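 active = mean inhibition of replicates at least 50% and at least half of replicates each reaching 50%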
ERAP1 HTS inh: ERAP1 (human) enzyme inhibition. Q9NZ08. recombinant ERAP1, Leu-AMC fluorescence, 60 min. inhibition, % at 10.7 µM. hit rate 0.15% among 340,000. AID 652197;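 active = mean replicate inhibition of at least 30%, or all replicates individually reaching that 30% level; inactive = mean below 30% and not every replicate reaching it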
Target sequence (Q9NZ08 whole entry, looked up): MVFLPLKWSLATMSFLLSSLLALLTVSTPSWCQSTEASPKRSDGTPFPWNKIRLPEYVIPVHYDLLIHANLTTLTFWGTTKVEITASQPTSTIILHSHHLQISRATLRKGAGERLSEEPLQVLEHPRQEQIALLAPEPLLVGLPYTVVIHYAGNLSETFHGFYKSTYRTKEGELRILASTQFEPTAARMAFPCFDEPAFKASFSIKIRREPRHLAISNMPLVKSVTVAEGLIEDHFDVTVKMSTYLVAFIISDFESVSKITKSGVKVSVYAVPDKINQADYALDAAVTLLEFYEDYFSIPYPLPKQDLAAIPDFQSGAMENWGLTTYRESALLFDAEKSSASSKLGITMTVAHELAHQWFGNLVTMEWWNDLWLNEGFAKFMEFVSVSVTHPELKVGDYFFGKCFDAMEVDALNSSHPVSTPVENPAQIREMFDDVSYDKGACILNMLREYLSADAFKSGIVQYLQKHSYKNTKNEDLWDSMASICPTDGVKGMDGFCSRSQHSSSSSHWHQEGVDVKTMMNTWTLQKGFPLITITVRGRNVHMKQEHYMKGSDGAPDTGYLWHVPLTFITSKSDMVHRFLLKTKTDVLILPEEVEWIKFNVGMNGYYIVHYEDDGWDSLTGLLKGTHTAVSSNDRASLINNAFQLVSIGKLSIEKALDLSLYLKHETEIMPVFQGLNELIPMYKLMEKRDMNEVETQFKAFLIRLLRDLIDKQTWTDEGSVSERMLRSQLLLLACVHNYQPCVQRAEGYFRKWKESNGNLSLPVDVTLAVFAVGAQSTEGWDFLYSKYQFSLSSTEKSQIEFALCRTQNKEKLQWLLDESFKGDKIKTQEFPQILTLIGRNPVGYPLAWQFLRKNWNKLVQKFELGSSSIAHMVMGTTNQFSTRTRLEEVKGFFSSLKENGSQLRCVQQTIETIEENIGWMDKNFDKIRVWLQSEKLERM
Casp6 inh: blocks human caspase-6 cleavage activity | P55212 | purified caspase-6, Z-VEID-R110 cleavage fluorescence | inhibition, % at 12.5 µM | hit rate 0.53% among 350,000;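 active = mean inhibition across replicates at least about 35%, with every replicate also reaching that limit, limit read from the data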
PGC1a acetyl inh: modulators of PGC1a acetylation; hit rate 0.17% among 350,000; inhibition, % at 15.6 µM; AID 651687; U2OS PGC1a acetylation, AlphaScreen anti-acetyl-lysine; with virally co-expressed GCN5 acetyltransferase;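 active = every replicate shows inhibition of at least 40%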
S100A4 inh HTS: blocks human S100A4 binding to myosin IIA peptide. S100A4/TAMRA-MyoIIA peptide fluorescence polarization. inhibition, % at 10.7 µM. hit rate 0.14% among 360,000. AID 652163;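 active = mean inhibition of at least 70% across replicates, with every replicate also reaching that level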
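Material: S100A4 monomer protein | Medium: HEPES pH 7.2 with CaCl2, KCl, NaCl, DTT, Triton | Reagent: Labelled myosin peptide probe, 5 nM | Doses: One dose per compound | Times: 5 min incubation before reading | Benchmarks: Neutral control DMSO, positive control TFP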
Each line names hits and unclear results; the compound was inactive in the other large screens.

CCOC(=O)/C(=N/Nc1ccccc1)N1CCCc2ccccc21	none (no result: Ecoli rRNA inh, ERAP1 HTS inh, Casp6 inh, S100A4 inh HTS)
C[C@@H]1CN([C@H](C)CO)C(=O)Cc2cc(NC(=O)Nc3ccc(C(F)(F)F)cc3)ccc2O[C@H]1CN(C)Cc1ccc2c(c1)OCO2	S100A4 inh HTS 101
O=C(O)CSCC(=O)N(Cc1ccccc1)c1nc(-c2ccccc2)c(-c2ccccc2)s1	Casp6 inh 37.4 (no result: PGC1a acetyl inh)
CC(=O)N1[C@H](CO)[C@@H](c2ccccc2)C12CN(C(=O)c1ccccc1)C2	none (no result: ARNT-TACC3 inh)
CCOc1cccc2sc(NC(=O)CC)nc12	Ecoli rRNA inh -19.1
CCC1CCCCN1C(=O)CSc1nnc(-c2ccc(Cl)cc2)o1 (stereo not drawn)	none (no result: PGC1a acetyl inh)
O=C(N[C@@H](Cc1cccnc1)C(=O)N1CCC[C@H]1C(=O)NCCc1ccccc1Cl)c1cccs1	Ecoli rRNA inh -17.3 (no result: ARNT-TACC3 inh, PGC1a acetyl inh)
O=C(/C=C/c1cccs1)Nc1cccc(NC(=O)/C=C/c2cccs2)n1	none
